The source made the active and inactive calls. No cut-off for these calls is given here.
Columns and labels:
[1] = biological target: Polyamine deacetylase HDAC10 (Homo sapiens, UniProt Q969S8); assay: Inhibition of recombinant N-terminal FLAG-tagged human HDAC10 (2 to 631 residues) expressed in baculovirus infected Sf9 cells using Ac-peptide-AMC as substrate after 1 hr by fluorescence assay
Histone deacetylase 8 = Histone deacetylase 8 (Homo sapiens, UniProt Q9BY41); assay: Inhibition of recombinant full length C-terminal His-tagged human HDAC8 expressed in baculovirus infected in Sf9 cells using Ac-peptide-AMC as substrate after 1 hr by fluorescence assay
HepG2 = assay: Antiproliferative activity against human HepG2 cells after 72 hrs by MTT assay; format: functional, cell-based; details: HepG2, 72 h
[2] = Cmax in Sprague-Dawley rat at 5 mg/kg, iv measured upto 24 hrs by LC-MS/MS analysis; format: ADME, organism-based; set-up: dose 5 mg/kg, route intravenous; details: in vivo
Outline: (§1)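 SD rats (200-250 g), six per time point, given 5 mg/kg as a tail-vein bolus or orally. Blood was taken by cardiac puncture before dosing and at 5, 15, 30, 45 min and 1, 2, 4, 6, 8, 10, 12 and 24 h. Plasma was spun at 4000 g for 15 min at 4 °C and stored at -80 °C. Analysis was LC-MS/MS with multiple-reaction monitoring, followed by noncompartmental analysis.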

[3] = Antiproliferative activity against human ARD cells after 72 hrs by MTT assay; format: functional, cell-based
Raji = assay: Antiproliferative activity against human Raji cells after 72 hrs by MTT assay; format: functional, cell-based
JeKo-1 [4] = assay: Induction of apoptosis in human JeKo1 cells assessed as late apoptotic cells at 100 nM after 48 hrs by annexin V-FITC/propidium iodide staining-based flow cytometric method (reference value: 3.07 %); format: functional
Outline: (§2)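 Jeko-1 cells were grown in RPMI-1640 with 10% FBS at 37 °C under 5% CO2. They were exposed to 0, 10, 100 or 1000 nM for 48 h, then apoptosis induction was analysed.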

[5] = AUC ( 0 to t) in Sprague-Dawley rat at 5 mg/kg, po measured upto 24 hrs by LC-MS/MS analysis; format: ADME, organism-based; set-up: dose 5 mg/kg, time < 24 hr, route oral; details: in vivo; outline: as §1
[6] = Toxicity in NOD/SCID mouse xenografted with human Daudi cells assessed as abnormal behavior at 10 mg/kg, iv treated on day 1,3 and 5 per week and measured for every 2 days; format: organism-based; details: in vivo, 48 h
Outline: (§3)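 Female NOD/SCID mice (5–6 weeks) bearing s.c. Daudi xenografts, six per group. Dosing was 10 mg/kg i.v. or 20 mg/kg p.o. in 8% HP-β-CD on days 1, 3 and 5 weekly. Behaviour was observed, and organ tissues were collected at sacrifice for H&E staining.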

Histone deacetylase 2 = Histone deacetylase 2 (Homo sapiens, UniProt Q92769); assay: Inhibition of recombinant full length human HDAC2 expressed in sf9 insect cells using Ac-peptide-AMC as substrate after 1 hr by fluorescence assay; format: cell-based
[7] = Toxicity in NOD/SCID mouse xenografted with human Daudi cells assessed as organ damage at 10 mg/kg, iv treated on day 1,3 and 5 per week and measured for every 2 days by H and E staining based assay; format: organism-based; details: in vivo, 48 h; outline: as §3
JeKo-1 [8] = assay: Cell cycle arrest in human JeKo1 cells assessed as accumulation at G1 phase at 100 nM after 24 hrs by propidium iodide staining based flow cytometric analysis (reference value: 63.16 %); format: functional
[9] = Half life in Sprague-Dawley rat at 5 mg/kg, iv measured upto 24 hrs by LC-MS/MS analysis; format: ADME, organism-based; details: in vivo; outline: as §1
JeKo-1 [10] = assay: Cell cycle arrest in human JeKo1 cells assessed as accumulation at G2/M phase at 10 nM after 24 hrs by propidium iodide staining based flow cytometric analysis (reference value: 10.71 %); format: functional
JeKo-1 [11] = assay: Induction of apoptosis in human JeKo1 cells assessed as early apoptotic cells at 1000 nM after 48 hrs by annexin V-FITC/propidium iodide staining-based flow cytometric method (reference value: 3.34 %); format: functional; outline: as §2
JeKo-1 [12] = assay: Induction of apoptosis in human JeKo1 cells assessed as early apoptotic cells at 10 nM after 48 hrs by annexin V-FITC/propidium iodide staining-based flow cytometric method (reference value: 3.34 %); format: functional; outline: as §2
Histone deacetylase 1 = Histone deacetylase 1 (Homo sapiens, UniProt Q13547); assay: Inhibition of recombinant full length HDAC1 (unknown origin) using Ac-peptide-AMC as substrate after 1 hr by fluorescence assay
[13] = Toxicity in NOD/SCID mouse xenografted with human Daudi cells at 20 mg/kg, po treated on day 1,3 and 5 per week and measured for every 2 days; format: organism-based; details: in vivo, 48 h; outline: as §3
JeKo-1 [14] = assay: Induction of apoptosis in human JeKo1 cells assessed as late apoptotic cells at 1000 nM after 48 hrs by annexin V-FITC/propidium iodide staining-based flow cytometric method (reference value: 3.07 %); format: functional; outline: as §2
JeKo-1 [15] = assay: Cell cycle arrest in human JeKo1 cells assessed as accumulation at G1 phase at 1000 nM after 24 hrs by propidium iodide staining based flow cytometric analysis (reference value: 63.16 %); format: functional
Leukemia cell = assay: Antiproliferative activity against human AML patient derived primary leukemia cells after 72 hrs by MTT assay; format: functional, cell-based
JeKo-1 [16] = assay: Induction of apoptosis in human JeKo1 cells assessed as viable cells at 1000 nM after 48 hrs by annexin V-FITC/propidium iodide staining-based flow cytometric method (reference value: 91.6 %); format: functional; details: JeKo-1, 48 h, read-out: Activity; outline: as §2
[17] = biological target: Histone deacetylase 1/2/3 (Homo sapiens) (UniProt Q13547+O15379+Q92769); assay: Inhibition of HDAC1/2/3 in human MM1S cells assessed as upregulation of H3 acetylation at 40 nM after 6 hrs by Western blot analysis; format: cell-based
JeKo-1 [18] = assay: Induction of apoptosis in human JeKo1 cells assessed as viable cells at 10 nM after 48 hrs by annexin V-FITC/propidium iodide staining-based flow cytometric method (reference value: 91.6 %); format: functional; details: JeKo-1, 48 h, read-out: Activity; outline: as §2
[19] = biological target: Histone deacetylase 3/Nuclear receptor corepressor 2 (HDAC3/NCoR2) (Homo sapiens, UniProt O15379); assay: Inhibition of human recombinant full length C-terminal His-tagged HDAC3 (1 to 428 residues)/N-terminal GST-tagged NCOR2 (395 to 489 residues) expressed in Sf9 cells using Ac-peptide-AMC as substrate after 1 hr by fluorescence assay
JeKo-1 [20] = assay: Antiproliferative activity against human JeKo1 cells after 72 hrs by MTT assay; format: functional, cell-based; details: JeKo-1, 72 h
Daudi = assay: Antitumour activity against human Daudi cells xenografted in NOD/SCID mouse assessed as increase in acetylated H4 expression at 20 mg/kg, po treated on day 1,3 and 5 per week by immunohistochemical analysis; format: functional, organism-based
Outline: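 Daudi s.c. xenografts in female NOD/SCID mice (5–6 weeks) were randomized six per group at 100–200 mm3. Dosing was 10 mg/kg i.v. or 20 mg/kg p.o. in 8% HP-β-CD on days 1, 3 and 5 weekly. Tumors were collected at study end for immunohistochemistry, with comparison to the control group.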

MCF7 = assay: Antiproliferative activity against human MCF7 cells after 72 hrs by MTT assay; format: functional, cell-based; details: MCF7, 72 h
JeKo-1 [21] = assay: Induction of apoptosis in human JeKo1 cells assessed as necrotic cells at 100 nM after 48 hrs by annexin V-FITC/propidium iodide staining-based flow cytometric method (reference value: 2.03 %); format: functional; outline: as §2

Chain of Histone deacetylase 8 (Q9BY41 whole entry): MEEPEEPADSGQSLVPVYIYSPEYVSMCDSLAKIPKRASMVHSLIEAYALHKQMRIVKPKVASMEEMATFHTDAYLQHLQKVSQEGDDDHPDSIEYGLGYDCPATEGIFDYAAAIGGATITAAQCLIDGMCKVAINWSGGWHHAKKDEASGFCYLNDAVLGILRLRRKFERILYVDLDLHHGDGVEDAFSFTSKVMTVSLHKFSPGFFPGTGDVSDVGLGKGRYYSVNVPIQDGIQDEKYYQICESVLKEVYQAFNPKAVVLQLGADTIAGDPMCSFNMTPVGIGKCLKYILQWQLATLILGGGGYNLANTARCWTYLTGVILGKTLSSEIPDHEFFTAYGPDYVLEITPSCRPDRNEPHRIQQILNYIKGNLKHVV
Chain of Histone deacetylase 3/Nuclear receptor corepressor 2 (HDAC3/NCoR2) (O15379 whole entry, the tested form may be a part): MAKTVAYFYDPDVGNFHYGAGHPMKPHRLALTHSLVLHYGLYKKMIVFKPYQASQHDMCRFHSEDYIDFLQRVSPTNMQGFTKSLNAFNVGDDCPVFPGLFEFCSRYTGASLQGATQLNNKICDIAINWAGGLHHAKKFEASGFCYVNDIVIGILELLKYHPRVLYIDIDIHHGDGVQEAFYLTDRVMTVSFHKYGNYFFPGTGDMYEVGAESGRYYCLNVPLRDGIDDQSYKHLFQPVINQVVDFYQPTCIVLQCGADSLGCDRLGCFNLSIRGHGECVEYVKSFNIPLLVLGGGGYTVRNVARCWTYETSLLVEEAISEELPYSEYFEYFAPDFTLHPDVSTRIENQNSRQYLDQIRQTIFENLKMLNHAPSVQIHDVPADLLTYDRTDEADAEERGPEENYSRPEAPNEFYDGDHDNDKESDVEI
Chain of Histone deacetylase 3/Nuclear receptor corepressor 2 (HDAC3/NCoR2) (Q9Y618 whole entry, further chain, the tested form may be a part): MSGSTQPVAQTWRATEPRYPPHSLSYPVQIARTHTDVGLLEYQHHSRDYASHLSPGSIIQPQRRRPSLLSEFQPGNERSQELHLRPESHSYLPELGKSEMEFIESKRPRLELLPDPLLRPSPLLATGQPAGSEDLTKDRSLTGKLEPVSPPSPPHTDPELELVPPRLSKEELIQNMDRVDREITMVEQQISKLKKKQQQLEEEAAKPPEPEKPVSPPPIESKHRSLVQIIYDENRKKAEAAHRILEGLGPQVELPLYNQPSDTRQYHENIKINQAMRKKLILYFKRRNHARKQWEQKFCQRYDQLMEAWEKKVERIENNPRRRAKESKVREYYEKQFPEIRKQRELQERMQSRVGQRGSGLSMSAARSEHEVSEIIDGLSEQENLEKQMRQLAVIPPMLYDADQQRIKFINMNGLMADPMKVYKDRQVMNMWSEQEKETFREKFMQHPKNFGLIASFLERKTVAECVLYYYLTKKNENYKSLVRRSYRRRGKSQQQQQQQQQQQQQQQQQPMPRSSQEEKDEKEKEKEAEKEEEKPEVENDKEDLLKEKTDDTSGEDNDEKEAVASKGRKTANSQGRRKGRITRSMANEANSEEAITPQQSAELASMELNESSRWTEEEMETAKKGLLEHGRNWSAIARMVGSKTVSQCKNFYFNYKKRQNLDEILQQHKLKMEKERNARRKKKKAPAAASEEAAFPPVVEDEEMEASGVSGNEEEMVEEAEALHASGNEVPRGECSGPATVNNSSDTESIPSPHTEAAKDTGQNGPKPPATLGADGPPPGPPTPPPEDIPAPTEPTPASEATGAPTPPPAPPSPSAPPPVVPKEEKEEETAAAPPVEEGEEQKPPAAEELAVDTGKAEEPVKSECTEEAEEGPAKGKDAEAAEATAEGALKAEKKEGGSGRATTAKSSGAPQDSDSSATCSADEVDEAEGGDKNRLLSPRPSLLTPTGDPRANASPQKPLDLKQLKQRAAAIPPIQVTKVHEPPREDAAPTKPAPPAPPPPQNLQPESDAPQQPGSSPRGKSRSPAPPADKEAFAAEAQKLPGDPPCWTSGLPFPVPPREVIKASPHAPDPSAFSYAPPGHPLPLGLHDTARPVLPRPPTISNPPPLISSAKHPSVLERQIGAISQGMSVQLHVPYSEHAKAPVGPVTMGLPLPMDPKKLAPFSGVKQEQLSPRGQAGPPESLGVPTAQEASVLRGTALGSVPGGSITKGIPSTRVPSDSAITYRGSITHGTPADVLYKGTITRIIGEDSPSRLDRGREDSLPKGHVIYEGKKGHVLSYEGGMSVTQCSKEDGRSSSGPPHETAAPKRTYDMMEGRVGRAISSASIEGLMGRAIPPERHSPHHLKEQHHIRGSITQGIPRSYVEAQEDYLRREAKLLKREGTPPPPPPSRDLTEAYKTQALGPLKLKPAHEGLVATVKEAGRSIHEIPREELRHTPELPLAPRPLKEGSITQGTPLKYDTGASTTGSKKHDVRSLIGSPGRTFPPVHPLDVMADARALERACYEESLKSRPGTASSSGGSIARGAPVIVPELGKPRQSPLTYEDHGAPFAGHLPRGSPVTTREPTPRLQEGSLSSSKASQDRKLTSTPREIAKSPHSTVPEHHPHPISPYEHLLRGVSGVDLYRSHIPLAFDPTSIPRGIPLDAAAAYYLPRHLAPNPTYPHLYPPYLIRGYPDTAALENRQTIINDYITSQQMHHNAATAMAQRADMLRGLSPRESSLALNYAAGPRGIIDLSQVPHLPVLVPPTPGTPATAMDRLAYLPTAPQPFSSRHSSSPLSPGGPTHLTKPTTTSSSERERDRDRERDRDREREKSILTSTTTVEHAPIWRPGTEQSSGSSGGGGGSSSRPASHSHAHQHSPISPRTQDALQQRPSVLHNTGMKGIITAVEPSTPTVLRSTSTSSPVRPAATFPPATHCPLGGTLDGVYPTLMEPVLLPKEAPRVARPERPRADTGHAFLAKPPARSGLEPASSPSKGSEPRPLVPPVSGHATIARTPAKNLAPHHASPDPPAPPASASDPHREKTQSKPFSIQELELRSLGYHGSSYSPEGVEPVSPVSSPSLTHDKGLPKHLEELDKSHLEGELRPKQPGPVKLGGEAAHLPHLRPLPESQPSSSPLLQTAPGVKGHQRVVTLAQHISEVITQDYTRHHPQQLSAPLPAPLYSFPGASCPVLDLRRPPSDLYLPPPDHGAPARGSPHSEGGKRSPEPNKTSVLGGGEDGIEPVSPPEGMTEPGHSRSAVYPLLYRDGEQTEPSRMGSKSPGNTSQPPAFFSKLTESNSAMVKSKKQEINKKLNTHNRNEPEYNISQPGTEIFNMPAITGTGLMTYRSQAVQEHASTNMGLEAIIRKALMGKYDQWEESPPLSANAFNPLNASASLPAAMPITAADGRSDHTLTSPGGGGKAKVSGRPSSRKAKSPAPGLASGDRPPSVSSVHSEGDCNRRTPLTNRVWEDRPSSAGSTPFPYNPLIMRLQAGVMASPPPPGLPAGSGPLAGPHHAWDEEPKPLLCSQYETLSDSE
Chain of Polyamine deacetylase HDAC10 (Q969S8 whole entry, the tested form may be a part): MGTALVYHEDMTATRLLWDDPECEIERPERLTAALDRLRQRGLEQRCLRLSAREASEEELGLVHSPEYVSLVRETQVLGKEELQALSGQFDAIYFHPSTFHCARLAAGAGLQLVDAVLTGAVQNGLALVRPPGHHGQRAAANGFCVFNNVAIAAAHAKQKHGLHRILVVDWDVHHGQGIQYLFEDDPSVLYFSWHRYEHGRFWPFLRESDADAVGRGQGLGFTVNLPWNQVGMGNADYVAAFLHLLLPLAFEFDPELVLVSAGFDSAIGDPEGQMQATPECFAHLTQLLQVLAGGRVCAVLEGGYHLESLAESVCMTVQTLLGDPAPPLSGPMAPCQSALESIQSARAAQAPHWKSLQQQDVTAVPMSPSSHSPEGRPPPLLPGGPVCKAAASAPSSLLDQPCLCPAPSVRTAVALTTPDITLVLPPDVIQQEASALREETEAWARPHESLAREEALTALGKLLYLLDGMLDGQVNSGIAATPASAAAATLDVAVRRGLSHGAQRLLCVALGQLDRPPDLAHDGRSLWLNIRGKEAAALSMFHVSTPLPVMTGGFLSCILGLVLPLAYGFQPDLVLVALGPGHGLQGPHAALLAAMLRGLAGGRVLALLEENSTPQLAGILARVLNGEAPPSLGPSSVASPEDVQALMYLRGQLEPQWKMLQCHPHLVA
Chain of Histone deacetylase 2 (Q92769 whole entry): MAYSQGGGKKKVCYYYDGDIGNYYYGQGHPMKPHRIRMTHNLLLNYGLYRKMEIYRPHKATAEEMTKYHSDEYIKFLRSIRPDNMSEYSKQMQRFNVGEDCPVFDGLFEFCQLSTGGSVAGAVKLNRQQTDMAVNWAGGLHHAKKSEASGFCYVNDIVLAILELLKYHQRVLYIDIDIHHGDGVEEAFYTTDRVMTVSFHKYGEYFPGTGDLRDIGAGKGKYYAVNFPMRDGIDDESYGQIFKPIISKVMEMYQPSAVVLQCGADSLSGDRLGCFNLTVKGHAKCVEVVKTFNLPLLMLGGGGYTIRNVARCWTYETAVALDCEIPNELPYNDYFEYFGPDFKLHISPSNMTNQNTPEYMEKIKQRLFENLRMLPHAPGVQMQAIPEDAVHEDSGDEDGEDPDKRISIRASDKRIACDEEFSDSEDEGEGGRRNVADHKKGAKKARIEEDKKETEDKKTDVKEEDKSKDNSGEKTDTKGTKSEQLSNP
Chain of Histone deacetylase 1 (Q13547 whole entry): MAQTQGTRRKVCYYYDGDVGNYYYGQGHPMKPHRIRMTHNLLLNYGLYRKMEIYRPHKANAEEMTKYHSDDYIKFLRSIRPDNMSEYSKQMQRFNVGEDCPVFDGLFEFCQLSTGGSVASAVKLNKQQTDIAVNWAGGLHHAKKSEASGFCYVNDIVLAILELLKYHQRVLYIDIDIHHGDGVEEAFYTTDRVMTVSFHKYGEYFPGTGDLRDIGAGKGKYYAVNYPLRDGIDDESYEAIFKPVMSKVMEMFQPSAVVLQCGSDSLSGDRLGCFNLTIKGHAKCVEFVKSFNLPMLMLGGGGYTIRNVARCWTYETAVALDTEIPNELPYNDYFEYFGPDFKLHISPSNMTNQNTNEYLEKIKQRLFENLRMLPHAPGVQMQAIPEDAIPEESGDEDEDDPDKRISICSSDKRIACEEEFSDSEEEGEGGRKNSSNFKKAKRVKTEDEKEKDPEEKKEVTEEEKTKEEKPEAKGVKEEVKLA

IC50 [1]: 102 nM | IC50 (Histone deacetylase 8): 260 nM | IC50 (HepG2): 13 nM | Cmax [2]: 955 ng/mL | IC50 (Raji): 12.1 nM | AUC(0-t) at 24 h [5]: 232 ng·h/mL | IC50 (Histone deacetylase 2): 3.6 nM | half-life [9]: 23.4 min | IC50 (Histone deacetylase 1): 1.8 nM | IC50 (Leukemia cell): 21.2 to 61.1 nM | inhibition [17]: Active | IC50 [19]: 3 nM | IC50 (MCF7): 14.4 nM
SMILES: Cc1ccc(CN2CCC(c3noc(CN(C)c4ncc(C(=O)NO)cn4)n3)CC2)cc1
IC50 [3]: 44.9 nM | Activity (JeKo-1 [4]): 17.3% | Activity [6]: Non-Toxic | Activity [7]: Non-Toxic | Activity (JeKo-1 [8]): 80.74% | Activity (JeKo-1 [10]): 9.1% | Activity (JeKo-1 [11]): 42.7% | Activity (JeKo-1 [12]): 5.57% | Activity [13]: Non-Toxic | Activity (JeKo-1 [14]): 30.4% | Activity (JeKo-1 [15]): 82.86% | viability at 1 µM (JeKo-1 [16]): 26.9% | viability at 0.01 µM (JeKo-1 [18]): 91.8% | IC50 (JeKo-1 [20]): 7.2 nM | Activity (Daudi): Active | Activity (JeKo-1 [21]): 0.061%
